# Active and inactive are the calls of the source. The rule behind the calls is not given here.
# Key:
# HT-29 [1] = test: Cytotoxicity against human HT29 cells at 10ug/ml by SRB assay; assay type: functional, cell-based
# How it was run: (§1)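 SRB colorimetric assay of cell growth and viability, adapted from a published method, in human tumour lines MDA-MB-231 (breast adenocarcinoma), A-549 (lung adenocarcinoma) and HT-29 (colon adenocarcinoma). The highest concentration tested was 10 µg/mL. Read-outs were GI50 and TGI, both in µM.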
# A549 [2] = test: Cytotoxicity against human A549 cells at 10ug/ml by SRB assay; assay type: functional, cell-based; how it was run: as §1
# MDA-MB-231 [3] = test: Cytotoxicity against human MDA-MB-231 cells at 10ug/ml by SRB assay; assay type: functional, cell-based; how it was run: as §1
# MDA-MB-231 [4] = test: Cytotoxicity against human MDA-MB-231 cells by SRB assay; assay type: functional; how it was run: as §1
# HT-29 [5] = test: Cytotoxicity against human HT29 cells by SRB assay; assay type: functional; how it was run: as §1
# A549 [6] = test: Cytotoxicity against human A549 cells by SRB assay; assay type: functional; how it was run: as §1
SMILES,Activity (HT-29 [1]),Activity (A549 [2]),Activity (MDA-MB-231 [3]),GI50 (MDA-MB-231 [4]) [µM],TGI (MDA-MB-231 [4]) [µM],GI50 (HT-29 [5]) [µM],TGI (HT-29 [5]) [µM],GI50 (A549 [6]) [µM],TGI (A549 [6]) [µM]
CC(C)[C@@H]1CC[C@](C)(N=C=S)[C@]2(O)CC[C@@](C)(O)C=C12,inactive,inactive,inactive,–,–,–,–,–,–
CC(C)[C@@]1(OO)CC[C@](C)(N=C=S)[C@@H]2CC[C@@](C)(O)C=C21,inactive,inactive,inactive,–,–,–,–,–,–
CC(C)[C@@H]1CC[C@](C)(N=C=S)[C@@H]2CC[C@@](C)(O)C=C12 [AXINISOTHIOCYANATE J],–,–,–,10.4,14.3,11.8,14,11.8,19
CC1=C[C@@H]2[C@@H](C(C)C)CC[C@@](C)(N=C=S)[C@@H]2CC1=O [AXINISOTHIOCYANATE L],–,–,–,–,–,31.4,–,31.4,–

# — ChEMBL document CHEMBL1149837, “Isothiocyanate sesquiterpenes from a sponge of the genus axinyssa” (2008)
